In brackets after ≈: the same amount, converted by molar mass.
Key:
[1] = system: Mycobacterium tuberculosis; assay: Antimycobacterial activity against Mycobacterium tuberculosis H37Rv assessed as reduction in bacterial growth incubated for 7 days by resazurin dye based assay; format: functional; settings: 168 h
How it was run: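 REMA broth microdilution: DMSO stocks diluted in 7H9-OADC, standardized inoculum added, final 0.98 to 250 μg/mL; 7 days at 35 °C in normal atmosphere, then 0.01% resazurin and a further 24 h at 35 °C. Read visually. MIC is the lowest concentration preventing the blue-to-pink change. Three independent assays on different days; isoniazid reference, medium, sterility and growth ±2.5% DMSO controls.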

[2] = Selectivity index, ratio of CC50 for African green monkey Vero cells to MIC for Mycobacterium tuberculosis 91; format: toxicity
[3] = Selectivity index, ratio of CC50 for African green monkey Vero cells to MIC for Mycobacterium tuberculosis BRF45; format: toxicity
[4] = Selectivity index, ratio of CC50 for African green monkey Vero cells to MIC for Mycobacterium tuberculosis BRF16; format: toxicity
[5] = Selectivity index, ratio of CC50 for African green monkey Vero cells to MIC for Mycobacterium tuberculosis 71A; format: toxicity
[6] = Selectivity index, ratio of CC50 for African green monkey Vero cells to MIC for Mycobacterium tuberculosis 3614; format: toxicity
[7] = Selectivity index, ratio of CC50 for African green monkey Vero cells to MIC for Mycobacterium tuberculosis H37Rv; format: toxicity
How it was run: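 Selectivity index computed as the CC50 from VERO MTT assay divided by the REMA MIC against H37Rv.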

[8] = Selectivity index, ratio of CC50 for African green monkey Vero cells to MIC for Mycobacterium tuberculosis BRF57; format: toxicity
[9] = Cytotoxicity against African green monkey Vero cells assessed as reduction in cell viability incubated for 24 hrs by MTT assay; format: cell-based; settings: chlorocebus sabaeus
How it was run: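 VERO (ATCC CCL81) cells grown in DMEM with 10% FBS at 37 °C, 5% CO₂. Seeded at 5 × 10⁴ cells/well for 24 h, then exposed to 1.95–1000 μg/mL in DMEM for 24 h. Washed with PBS, MTT (2 mg/mL in PBS) added for 4 h, dissolved in DMSO, A550 read. CC50 is the highest concentration leaving 50% of cells viable versus control. Three independent assays.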

[10] = Selectivity index, ratio of CC50 for African green monkey Vero cells to MIC for Mycobacterium tuberculosis 19; format: toxicity
[11] = Selectivity index, ratio of CC50 for African green monkey Vero cells to MIC for Mycobacterium tuberculosis 73A; format: toxicity
[12] = Selectivity index, ratio of CC50 for African green monkey Vero cells to MIC for Mycobacterium tuberculosis BRF14; format: toxicity

## COC(=O)c1cc2c([nH]c3ccccc32)c(-c2ccccc2)n1
[1]
  MIC: > 828 µM

## COC(=O)c1cc2c([nH]c3ccccc32)c(-c2ccccc2Cl)n1
[1]
  MIC: > 744 µM

## COC(=O)c1cc2c([nH]c3ccccc32)c(-c2ccc(OC)cc2)n1
[1]
  MIC: 579 µM (≈ 192 µg/mL)

## COC(=O)c1cc2c([nH]c3ccccc32)c(-c2cccc([N+](=O)[O-])c2)n1
[1]
  MIC: 720 µM (≈ 250 µg/mL)

## COC(=O)c1cc2c([nH]c3ccccc32)c(-c2ccc(N(C)C)cc2)n1
[2]
  selectivity ratio: 6.96
[3]
  selectivity ratio: 13.9
[4]
  selectivity ratio: 3.48
[1]
  MIC: 362 µM (≈ 125 µg/mL)
[5]
  selectivity ratio: < 1.74
[6]
  selectivity ratio: 13.5
[7]
  selectivity ratio: 3.48
[8]
  selectivity ratio: 3.48
[9]
  CC50 at 24 h: 435 µM
[10]
  selectivity ratio: 13.9
[11]
  selectivity ratio: 13.9
[12]
  selectivity ratio: 1.74

## O=C(NN1C(=O)CCC1=O)c1cc2c([nH]c3ccccc32)c(-c2ccc(F)cc2)n1
[2]
  selectivity ratio: 2.16
[3]
  selectivity ratio: 8.64
[4]
  selectivity ratio: 4.32
[1]
  MIC: 311 µM (≈ 125 µg/mL)
[5]
  selectivity ratio: 2.16
[6]
  selectivity ratio: 4.32
[7]
  selectivity ratio: 2.16
[8]
  selectivity ratio: 2.16
[9]
  CC50 at 24 h: 270 µM
[10]
  selectivity ratio: 4.32
[11]
  selectivity ratio: 8.64
[12]
  selectivity ratio: 4.32

## O=C(NN1C(=O)C=CC1=O)c1cc2c([nH]c3ccccc32)c(-c2ccccc2)n1
[1]
  MIC: 654 µM (≈ 250 µg/mL)

## O=C(NN1C(=O)c2ccccc2C1=O)c1cc2c([nH]c3ccccc32)c(-c2ccccc2Cl)n1
[1]
  MIC: 536 µM (≈ 250 µg/mL)

## O=C(NN1C(=O)c2ccccc2C1=O)c1cc2c([nH]c3ccccc32)c(-c2cccc([N+](=O)[O-])c2)n1
[2]
  selectivity ratio: < 2.6
[3]
  selectivity ratio: 5.2
[4]
  selectivity ratio: 5.2
[1]
  MIC: 262 µM (≈ 125 µg/mL)
[5]
  selectivity ratio: < 2.6
[6]
  selectivity ratio: 5.2
[7]
  selectivity ratio: 5.2
[8]
  selectivity ratio: < 2.6
[9]
  CC50 at 24 h: 650 µM
[10]
  selectivity ratio: 5.2
[11]
  selectivity ratio: 5.2
[12]
  selectivity ratio: 2.6

## COC(=O)c1cc2c([nH]c3ccccc32)c(-c2ccc(O)c(OC)c2)n1
[1]
  MIC: 718 µM (≈ 250 µg/mL)

## O=C(NN1C(=O)C=CC1=O)c1cc2c([nH]c3ccccc32)c(-c2ccc(F)cc2)n1
[1]
  MIC: 625 µM (≈ 250 µg/mL)

## COc1ccc(-c2nc(C(=O)NN3C(=O)CCC3=O)cc3c2[nH]c2ccccc23)cc1
[1]
  MIC: > 604 µM

## CN(C)c1ccc(-c2nc(C(=O)NN3C(=O)c4ccccc4C3=O)cc3c2[nH]c2ccccc23)cc1
[1]
  MIC: > 526 µM

## O=C(NN1C(=O)c2ccccc2C1=O)c1cc2c([nH]c3ccccc32)c(-c2ccccc2)n1
[2]
  selectivity ratio: 7.2
[3]
  selectivity ratio: 14.4
[4]
  selectivity ratio: 7.2
[1]
  MIC: 289 µM (≈ 125 µg/mL)
[5]
  selectivity ratio: 7.2
[6]
  selectivity ratio: 14.4
[7]
  selectivity ratio: 7.2
[8]
  selectivity ratio: 7.2
[9]
  CC50 at 24 h: 900 µM
[10]
  selectivity ratio: 14.4
[11]
  selectivity ratio: 14.4
[12]
  selectivity ratio: 7.2

## O=C(NN1C(=O)c2ccccc2C1=O)c1cc2c([nH]c3ccccc32)c(-c2ccc(F)cc2)n1
[2]
  selectivity ratio: 6.1
[3]
  selectivity ratio: 12.2
[1]
  MIC: 278 µM (≈ 125 µg/mL)
[5]
  selectivity ratio: 6.1
[6]
  selectivity ratio: 12.2
[7]
  selectivity ratio: 6.1
[8]
  selectivity ratio: 6.1
[9]
  CC50 at 24 h: 762 µM
[10]
  selectivity ratio: 12.2
[11]
  selectivity ratio: 12.2
[12]
  selectivity ratio: 12.2

## COc1ccc(-c2nc(C(=O)NN3C(=O)c4ccccc4C3=O)cc3c2[nH]c2ccccc23)cc1
[1]
  MIC: > 541 µM

## COc1cc(-c2nc(C(=O)NN3C(=O)c4ccccc4C3=O)cc3c2[nH]c2ccccc23)ccc1O
[1]
  MIC: 523 µM (≈ 250 µg/mL)

## O=C(NN1C(=O)CCC1=O)c1cc2c([nH]c3ccccc32)c(-c2cccc([N+](=O)[O-])c2)n1
[1]
  MIC: > 583 µM

## COC(=O)c1cc2c([nH]c3ccccc32)c(-c2ccc(F)cc2)n1
[1]
  MIC: > 781 µM

## NNC(=O)c1ccncc1 [ISONIAZID]
[1]
  MIC: 0.06 µM (≈ 0.00823 µg/mL)
